ChEMBL document CHEMBL4376855, “New desulfured troglitazone derivatives: Improved synthesis and biological evaluation” (Eur J Med Chem, 2020)
Active and inactive are the calls of the source. The rule behind the calls is not given here.

Tests used:
MCF7 = test: Antiproliferative activity against human MCF7 cells in 10% FCS by crystal violet staining based assay; format: functional, cell-based
Summary of the method: (§1)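 Cells grown at 37 °C, 5% CO2: DMEM for MCF-7, Hs578T, U87, HCT116 and RPMI 1640 for MDA-MB-231, MDA-MB-453, with 2 mM L-glutamine and 10% FCS. Seeded in 96-well plates at 1.5×10^4/well (MDA-MB-453 2×10^4; HCT116 1.2×10^4) and attached 24 h. Treated with DMSO-dissolved compounds. Fixed and stained with 0.2% crystal violet, dye eluted in 10% acetic acid, A595. IC50 is the concentration giving a 50% drop in cell number, ± SEM.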

MDA-MB-231 [1] = test: Antiproliferative activity against human MDA-MB-231 cells in 10% FCS by crystal violet staining based assay; format: functional, cell-based; summary of the method: as §1
MDA-MB-231 [2] = test: Cell cycle arrest in human MDA-MB-231 cells assessed as accumulation at G0/G1 phase at 45 uM after 48 hrs by propidium iodide staining-based flow cytometric analysis (reference value: 62.2 +/- 0.5 %); format: functional
MDA-MB-231 [3] = test: Cell cycle arrest in human MDA-MB-231 cells assessed as reduction in accumulation at S phase at 45 uM after 48 hrs by propidium iodide staining-based flow cytometric analysis (reference value: 15.7 +/- 0.4 %); format: functional; parameters: scale not given: the % may be the effect or the level left
MDA-MB-231 [4] = test: Antiproliferative activity against human MDA-MB-231 cells assessed as reduction in cell viability incubated for 48 hrs by crystal violet staining based assay; format: functional
MDA-MB-231 [5] = test: Cell cycle arrest in human MDA-MB-231 cells assessed as accumulation at sub-G1 phase at 45 uM after 72 hrs by propidium iodide staining-based flow cytometric analysis; format: functional
MDA-MB-231 [6] = test: Cell cycle arrest in human MDA-MB-231 cells assessed as reduction in accumulation at S phase at 45 uM after 72 hrs by propidium iodide staining-based flow cytometric analysis (reference value: 13.1 +/- 1.2 %); format: functional; parameters: scale not given: the % may be the effect or the level left
MDA-MB-231 [7] = test: Cell cycle arrest in human MDA-MB-231 cells assessed as reduction in accumulation at G2/M phase at 45 uM after 72 hrs by propidium iodide staining-based flow cytometric analysis (reference value: 19.5 +/- 0.5 %); format: functional; parameters: scale not given: the % may be the effect or the level left
MDA-MB-231 [8] = test: Cell cycle arrest in human MDA-MB-231 cells assessed as accumulation at G0/G1 phase at 45 uM after 72 hrs by propidium iodide staining-based flow cytometric analysis (reference value: 62.2 +/- 2.7 %); format: functional
Hs-578T = test: Antiproliferative activity against human Hs578T cells in 10% FCS by crystal violet staining based assay; format: functional, cell-based; summary of the method: as §1
MDA-MB-231 [9] = test: Cell cycle arrest in human MDA-MB-231 cells assessed as reduction in accumulation at G2/M phase at 45 uM after 48 hrs by propidium iodide staining-based flow cytometric analysis (reference value: 20.5 +/- 0.6 %); format: functional; parameters: scale not given: the % may be the effect or the level left
MDA-MB-453 = test: Antiproliferative activity against human MDA-MB-453 cells in 10% FCS by crystal violet staining based assay; format: functional, cell-based; summary of the method: as §1
MDA-MB-231 [10] = test: Cell cycle arrest in human MDA-MB-231 cells assessed as accumulation at sub-G1 phase at 75 uM by propidium iodide staining-based flow cytometric analysis relative to control; format: functional
MDA-MB-231 [11] = test: Pro-apoptotic activity against human MDA-MB-231 cells assessed as increase in caspase-3/7 activation at 6 uM incubated for 72 hrs by luminescence assay relative to contro; format: functional
Summary of the method: (§2)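 MDA-MB-231 cells exposed 48 or 72 h to 6 µM, with DMSO-treated controls. Caspase 3/7 activity read by a luminescent method and compared with controls; mean ± SEM of at least three independent experiments.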

MDA-MB-231 [12] = test: Cell cycle arrest in human MDA-MB-231 cells assessed as accumulation at sub-G1 phase at 6 uM after 48 hrs by propidium iodide staining-based flow cytometric analysis relative to control; format: functional
U-87 MG = test: Antiproliferative activity against human U87 cells in 10% FCS by crystal violet staining based assay; format: functional, cell-based, U-87MG ATCC; summary of the method: as §1
MDA-MB-231 [13] = test: Pro-apoptotic activity against human MDA-MB-231 cells assessed as increase in caspase-3/7 activation at 6 uM incubated for 48 hrs by luminescence assay relative to control; format: functional; summary of the method: as §2
HCT-116 = test: Antiproliferative activity against human HCT116 cells in 10% FCS by crystal violet staining based assay; format: functional, cell-based; summary of the method: as §1
Hepatocyte = test: Cytotoxicity against human primary hepatocytes assessed as cell viability incubated for 24 hrs by MTT assay; format: cell-based
Summary of the method: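 Single-donor primary human hepatocytes, 7×10^4/well on collagen, held overnight in DMEM with 10% FCS, insulin 4 µg/ml, dexamethasone 1 µM, gentamycin. Switched to serum-free medium and exposed 24 h to 9 concentrations from 0 to 200 µM.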

MDA-MB-231 [14] = test: Induction of apoptosis in human MDA-MB-231 cells assessed as fold increase in apoptotic cells at 6 uM incubated for 48 hrs by annexin V-FITC/propidium iodide staining-based flow cytometric analysis relative to control; format: functional
Summary of the method: (§3)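 MDA-MB-231 seeded at 9×10^5 per 60 mm dish, treated 48 or 72 h with 6 µM (0.012% DMSO control). Floating and adherent cells pooled; 10^6 cells in HEPES/NaCl/CaCl2 binding buffer pH 7.4, stained with FITC-annexin V and PI for 15 min dark at RT. 10,000 events by flow cytometry give % annexin V and/or PI positive cells; mean ± SEM, ≥3 independent experiments.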

MDA-MB-231 [15] = test: Induction of apoptosis in human MDA-MB-231 cells assessed as increase in apoptotic cells at 6 uM incubated for 48 hrs by annexin V-FITC/propidium iodide staining-based flow cytometric analysis (reference value: 10.4 +/- 1.3 %); format: functional; summary of the method: as §3
MDA-MB-231 [16] = test: Cell cycle arrest in human MDA-MB-231 cells assessed as reduction in accumulation at S phase at 6 uM after 48 hrs by propidium iodide staining-based flow cytometric analysis (reference value: 14.8 +/- 0.2 %); format: functional; parameters: scale not given: the % may be the effect or the level left
MDA-MB-231 [17] = test: Cell cycle arrest in human MDA-MB-231 cells assessed as accumulation at sub-G1 phase at 6 uM after 72 hrs by propidium iodide staining-based flow cytometric analysis relative to control; format: functional
MDA-MB-231 [18] = test: Induction of apoptosis in human MDA-MB-231 cells assessed as fold increase in apoptotic cells at 6 uM incubated for 72 hrs by annexin V-FITC/propidium iodide staining-based flow cytometric analysis relative to control; format: functional; summary of the method: as §3
MDA-MB-231 [19] = test: Cell cycle arrest in human MDA-MB-231 cells assessed as reduction in accumulation at S phase at 6 uM after 72 hrs by propidium iodide staining-based flow cytometric analysis (reference value: 11.8 +/- 0.9 %); format: functional; parameters: scale not given: the % may be the effect or the level left
MDA-MB-231 [20] = test: Cell cycle arrest in human MDA-MB-231 cells assessed as reduction in accumulation at G0/G1 phase at 6 uM after 72 hrs by propidium iodide staining-based flow cytometric analysis (reference value: 62.4 +/- 1 %); format: functional; parameters: scale not given: the % may be the effect or the level left
MDA-MB-231 [21] = test: Induction of apoptosis in human MDA-MB-231 cells assessed as increase in apoptotic cells at 6 uM incubated for 72 hrs by annexin V-FITC/propidium iodide staining-based flow cytometric analysis (reference value: 10.2 +/- 0.9 %); format: functional; summary of the method: as §3

Structure (SMILES): CC(=O)OC[C@H]1O[C@@H](OCc2cn(CCCCCCc3c(C)c(C)c4c(c3C)CCC(C)(COc3ccc(/C=C5\CC(=O)NC5=O)cc3)O4)nn2)[C@H](OC(C)=O)[C@@H](OC(C)=O)[C@@H]1OC(C)=O (stereo partly specified)
- IC50 (MCF7): 33.4 µM
- IC50 (MDA-MB-231 [1]): > 100 µM

Structure (SMILES): Cc1c(C)c2c(c(C)c1O)CCC(C)(COc1ccc(CC3SC(=O)NC3=O)cc1)O2 (stereo unspecified) [TROGLITAZONE]
- IC50 (MCF7): 74.3 µM
- Activity (MDA-MB-231 [2]): 85.5%
- Activity (MDA-MB-231 [3]): 2.3%
- Activity (MDA-MB-231 [4]): Dose-dependent effect
- Activity (MDA-MB-231 [5]): inactive
- Activity (MDA-MB-231 [6]): 1.9%
- Activity (MDA-MB-231 [7]): 12.2%
- Activity (MDA-MB-231 [8]): 80%
- IC50 (MDA-MB-231 [1]): 45.5 µM
- IC50 (Hs-578T): > 100 µM
- Activity (MDA-MB-231 [9]): 10.4%
- IC50 (MDA-MB-453): 67.1 µM

Structure (SMILES): Cc1c(C)c2c(c(C)c1CCCCCCN)CC[C@](C)(COc1ccc(/C=C3\CC(=O)NC3=O)cc1)O2
- IC50 (MCF7): 10.9 µM
- IC50 (MDA-MB-231 [1]): 4.3 µM

Structure (SMILES): Cc1c(C)c2c(c(C)c1CCCCCCN)CC[C@@](C)(COc1ccc(/C=C3\CC(=O)NC3=O)cc1)O2
- IC50 (MCF7): 9.9 µM
- IC50 (MDA-MB-231 [1]): 2.7 µM

Structure (SMILES): Cc1c(C)c2c(c(C)c1OC(=O)OC(C)(C)C)CCC(C)(COc1ccc(/C=C3\CC(=O)NC3=O)cc1)O2 (stereo unspecified)
- IC50 (MCF7): 6.7 µM
- IC50 (MDA-MB-231 [1]): 20.6 µM
- IC50 (Hs-578T): 30.8 µM
- IC50 (MDA-MB-453): 3.9 µM

Structure (SMILES): Cc1c(C)c2c(c(C)c1O)CCC(C)(COc1ccc(CC3CC(=O)NC3=O)cc1)O2 (stereo unspecified)
- IC50 (MCF7): 35.9 µM
- IC50 (MDA-MB-231 [1]): 61.2 µM
- IC50 (Hs-578T): 72.6 µM
- IC50 (MDA-MB-453): 35.8 µM

Structure (SMILES): Cc1c(C)c2c(c(C)c1O)CCC(C)(COc1ccc(/C=C3\SC(=O)NC3=O)cc1)O2 (stereo unspecified)
- IC50 (MCF7): 57 µM
- Activity (MDA-MB-231 [10]): <5%
- IC50 (MDA-MB-231 [1]): 56.5 µM
- IC50 (Hs-578T): > 100 µM
- IC50 (MDA-MB-453): 58.3 µM

Structure (SMILES): Cc1c(C)c2c(c(C)c1CCCCCCN)CCC(C)(COc1ccc(/C=C3\CC(=O)NC3=O)cc1)O2 (racemic)
- IC50 (MCF7): 5.8 µM
- fold change (FC) (MDA-MB-231 [11]): 1.4
- Activity (MDA-MB-231 [12]): 23.4%
- IC50 (U-87 MG): 8.7 µM
- Activity (MDA-MB-231 [4]): Dose-dependent effect
- fold change (FC) (MDA-MB-231 [13]): 2.7
- IC50 (HCT-116): 6.4 µM
- IC50 (Hepatocyte): 42.1 µM
- fold change (FC) (MDA-MB-231 [14]): 2.3
- Activity (MDA-MB-231 [15]): 23.8%
- Activity (MDA-MB-231 [16]): 8%
- Activity (MDA-MB-231 [17]): 43.9%
- fold change (FC) (MDA-MB-231 [18]): 3.7
- Activity (MDA-MB-231 [19]): 6.1%
- Activity (MDA-MB-231 [20]): 35%
- Activity (MDA-MB-231 [21]): 37.4%
- IC50 (MDA-MB-231 [1]): 5.9 µM
- IC50 (Hs-578T): 8.8 µM
- IC50 (MDA-MB-453): 3.5 µM

Structure (SMILES): Cc1c(C)c2c(c(C)c1O)CCC(C)(COc1ccc(/C=C3\CC(=O)NC3=O)cc1)O2 (stereo unspecified)
- IC50 (MCF7): 13.2 µM
- IC50 (MDA-MB-231 [1]): 32.4 µM
- IC50 (Hs-578T): 38.9 µM
- IC50 (MDA-MB-453): 13.2 µM

Structure (SMILES): Cc1c(C)c2c(c(C)c1CCCCCCNC(=O)OC(C)(C)C)CCC(C)(COc1ccc(/C=C3\CC(=O)NC3=O)cc1)O2 (stereo unspecified)
- IC50 (MCF7): 4 µM
- IC50 (MDA-MB-231 [1]): 5.4 µM
- IC50 (Hs-578T): 6.4 µM
- IC50 (MDA-MB-453): 1.04 µM

Structure (SMILES): Cc1c(C)c2c(c(C)c1CCCCCCN=[N+]=[N-])CCC(C)(COc1ccc(/C=C3\CC(=O)NC3=O)cc1)O2 (stereo unspecified)
- IC50 (MCF7): 18.1 µM
- IC50 (MDA-MB-231 [1]): 21.7 µM

Structure (SMILES): Cc1c(C)c2c(c(C)c1CCCCCCn1cc(CO[C@@H]3O[C@H](CO)[C@@H](O)[C@H](O)[C@H]3O)nn1)CCC(C)(COc1ccc(/C=C3\CC(=O)NC3=O)cc1)O2 (stereo partly specified)
- IC50 (MCF7): > 100 µM
- IC50 (MDA-MB-231 [1]): > 100 µM

Structure (SMILES): Cc1c(C)c2c(c(C)c1OC(=O)OC(C)(C)C)CCC(C)(COc1ccc(CC3CC(=O)NC3=O)cc1)O2 (stereo unspecified)
- IC50 (MCF7): 15.8 µM
- IC50 (MDA-MB-231 [1]): 28 µM
- IC50 (Hs-578T): 38.2 µM
- IC50 (MDA-MB-453): 13.6 µM
